# Assay outcomes deposited in PubChem BioAssay by SRMLSC.
# Lung fibro prol – blocks proliferation of human lung fibroblasts; 1.1% of 85,000 active; LL 47 human lung fibroblast viability, ATP luminescence; hits give low values; viability, % at 10 µM;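 active = viability at or below 50% in the single dose screen; inactive = viability above 50%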;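 also: compound exposure lasted 72 h before the ATP readout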
#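 test system = LL 47 human lung fibroblasts | amount = 1,150 fibroblasts seeded per well | medium = 15% FBS in IMEM | times = overnight cell rest, 72 h compound treatment at 37 °C | measured by = CellTiter-Glo luminescence measuring cellular ATP | read-out = viability percentage against median untreated-cell control | benchmarks = cell-only wells, no compound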
# bCat KO growth – beta-catenin-lacking colon tumor cell growth suppression; viability, % at 10 µM; HCT116 beta-catenin knockout viability, CellTiter-Glo, 60 h; hits give low values; 1.5% of 140,000 active;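 active = viability at or under a set limit, the compound median less 4 SD, cut at about 6% in these data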
# H69AR inhibit – blocks growth of human H69AR lung tumor cells; H69AR lung tumor viability, ATP luminescence, 72 h; hits give low values; viability, % at 10 µM; 6% of 85,000 active;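 active = viability at or below 40%; inactive = viability above 40%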;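 also: multidrug resistant small cell line overexpressing MRP-1 efflux transporter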
# HCT116 PTEN-null – suppresses growth of cells with PTEN deletion; HCT116 PTEN-null viability, CellTiter-Glo, 60 h; hits give low values; viability, % at 10 µM; 1.2% of 140,000 active; AID 827;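 active = viability at or below a set limit, 4 SD under the median of all tested compounds, cut at about 3.7% in these data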;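 also: PTEN knockout HCT116 line with beta catenin targeted HCT116 as companion control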
# HUVEC prolif 384 – human endothelial cell proliferation inhibition; HUVEC proliferation, CellTiter-Glo luminescence, 72 h; hits give low values; viability, % at 10 µM (by protocol); 1.1% of 86,000 active;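 active = viability at or below 30%; inactive = viability above 30%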
# A number is an active result; . = inactive; / = no result given. Shown is part of a subset that was picked to be rich in hits.
SMILES,Lung fibro prol,bCat KO growth,H69AR inhibit,HCT116 PTEN-null,HUVEC prolif 384
CCN1CCN(C(=S)Nc2ccc3nc(N4CCN(CC)CC4)cc(C)c3c2)CC1,/,.,/,.,/
O=C(CCCC(=O)N(CC(=O)NC1CCCC1)Cc1ccc2c(c1)OCO2)Nc1ccccn1,.,.,.,.,.
O=C1CCCC2=C1C1c3ccccc3C(=O)N1c1ccc(C(=O)c3ccccc3)cc1N2 (stereo not drawn),.,.,21,.,.
O=C(NCc1cccnc1)c1cn(CCc2ccccc2)nn1,.,.,.,.,.
COc1ccccc1C(C)NC(=O)c1ccc(C)o1 (stereo not drawn),.,.,26.0,.,.
COC(=O)c1cc(COc2ccc3c(c2)oc(=O)c2ccccc23)c(C)o1,.,.,19.6,.,24.8
COC(=O)C(C(=O)OC)C(C[N+](=O)[O-])c1ccc(OC)c(OC)c1 (stereo not drawn),/,.,/,.,/
c1ccc2[nH]c(CN3CCN(c4ncnc5c4oc4ccccc45)CC3)nc2c1,.,.,7.1,.,.
CC(=NCc1ccncc1)C1=C(O)c2ccccc2C1=O,.,.,.,.,.
Cc1cc(C=O)c2c(c1)C=CC1(Oc3ccccc3C(=O)N1C)O2 (stereo not drawn),.,.,22,.,.
CN1CCN(C2=Cc3ccccc3Sc3cc(F)c(F)cc32)CC1,.,.,7.1,.,6.7
O=C(Cc1cccc2ccccc12)N/N=C/c1ccc(OC(=O)/C=C/c2ccco2)cc1,.,.,24.1,.,.
CCc1nc(N2CCCCC2C)c2oc3ccccc3c2n1 (stereo not drawn),.,.,22,.,.
C=C(C)COc1ccc(-c2[nH]ncc2-c2ccc(Br)cc2)c(O)c1,/,1.8,/,2.2,/
Cc1ccc(S(=O)(=O)N(C)c2cc(S(=O)(=O)N3CCC(C)CC3)c(C)cc2C)cc1,/,.,/,.,/
O=C(Nc1ccc(Cl)c(C(F)(F)F)c1)NC1CC2CCCC(C1)N2C1CC1 (stereo not drawn),.,/,34,/,12
CC(C)(C)n1nnnc1C(c1cccs1)N(Cc1cccnc1)Cc1ccccc1Cl (stereo not drawn),.,.,4.0,.,.
O=C(NC1=C(Nc2ccc(Cl)cc2)C(=O)c2ccccc2C1=O)c1ccccc1,/,.,/,.,/
CCN1CCc2nc(NC(=O)C(c3ccccc3)c3ccccc3)sc2C1,.,.,.,.,.
O=C(Nc1cccc2cccnc12)c1ccc(Br)o1,.,.,37,.,.
O=C(/C=C/c1ccccc1)CC(O)(c1ccccc1)C(F)(F)F (stereo not drawn),35,3.9,2.0,/,26
Cc1noc(/C=C/c2ccco2)c1S(=O)(=O)N1CCC(C(=O)N(C)Cc2ccccc2)CC1,.,.,.,.,.
COc1ccc(C(=O)/C=C/c2ccc(OC)c(O)c2)c(F)c1,/,5.6,/,.,/
CN1CCN(c2ccc(Cl)cc2NC(=O)C2COc3ccccc3O2)CC1 (stereo not drawn),.,.,30,.,.
N#CCc1nc2c3c4c(sc3ncn2n1)CCCC4,.,.,.,.,16
SMILES,Lung fibro prol,bCat KO growth,H69AR inhibit,HCT116 PTEN-null,HUVEC prolif 384
Cc1cc(NC(=O)CN2CCN(Cc3ccccc3)CC2)nc2c1c(=O)oc1ccccc12,.,/,22.0,/,.
Cc1ccc(Nc2ccc([N+](=O)[O-])nc2[N+](=O)[O-])cc1,/,.,/,.,/
Nc1ccc(O)c(-c2nc3ccccc3s2)c1,.,.,.,3.4,.
O=C(NN1CCOCC1)c1cc(-c2ccccc2)nc2ccccc12,/,.,/,.,/
CCN(CC)c1ccc(/C=N/Nc2nc3ccccc3[nH]2)c(O)c1,/,3.5,/,.,/
COc1cc(OC)c(C2=NOC(C(=O)Nc3cc(C)nn3-c3ccccc3)C2)cc1Cl (stereo not drawn),.,.,.,.,.
Oc1ccc(CNc2ccc(F)cc2)c2cccnc12,.,.,.,.,.
COc1ccccc1NC(=O)Cn1cnc2c(cnn2-c2ccccc2)c1=O,.,.,.,.,.
Cc1ccc(C)c(C(=O)COc2ccccc2[N+](=O)[O-])c1,/,1.9,/,1.6,/
Clc1ncnc2scc(C3COc4ccccc4O3)c12 (stereo not drawn),.,.,7.0,.,.
Cc1ccc(C)c(OCC(O)CN2CCC(CN3C(=O)c4cccc5cccc(c45)C3=O)CC2)c1 (stereo not drawn),/,1.2,/,1.2,/
Cc1sc2ncnc(Sc3nnnn3-c3ccc(Cl)cc3)c2c1C,.,4.9,1.4,.,9.9
O=c1[nH]c(N2CCN(c3ccccc3)CC2)nc2c1CCCC2,.,.,21,.,.
COc1ccc(Cl)cc1NC(=O)COC(=O)CNC(=O)c1ccc([N+](=O)[O-])c(C)c1,/,.,/,.,/
COC(=O)c1ccc2nc(Nc3nc4ccc(F)cc4s3)sc2c1,/,.,/,.,/
CSc1nsc(SCC(=O)Nc2ccc(C(C)=O)cc2)n1,.,.,.,.,.
COc1ccc(C2C(C(C)=O)=C(O)C(=O)N2CCO)c(OC)c1 (stereo not drawn),.,.,.,.,.
C=CCOc1ccc(C2N3CC4(C)CN2CC(CCC)(C3)C4=O)cc1 (stereo not drawn),.,.,.,.,.
CC(=O)CCCCn1c(=O)c2c(ncn2C)n(C)c1=O,.,.,.,.,.
c1ccc(-n2nnnc2Oc2cccc3cccnc23)cc1,.,.,36,.,.
Cc1nn2c(Nc3ccc(F)cc3)c3c(nc2c1-c1ccccc1)CCC3,/,.,/,.,/
COc1ccc(-c2[nH]c(-c3ccccc3)nc2SCC(=O)NCc2ccco2)cc1OC,.,.,.,.,.
c1ccc(-c2nc(N3CCCCCC3)nc(-n3ccnc3)n2)cc1,.,.,0.9,.,.
O=C(C[n+]1cc2ccccc2c2ccccc21)c1ccccc1,/,.,/,.,/
CCCCNc1c2c(nc3c(-c4ccccc4)c(C)nn13)CCC2,.,.,27,.,.
SMILES,Lung fibro prol,bCat KO growth,H69AR inhibit,HCT116 PTEN-null,HUVEC prolif 384
CCCOC(=O)c1ccc(Oc2cn[nH]c2-c2ccc(OC)cc2O)cc1,.,.,.,.,8.5
COc1ccc(C2NCCc3c2[nH]c2ccccc32)cc1CSc1nc2ccccc2s1 (stereo not drawn),/,1.4,/,1.3,/
CCN1CCN(c2cc(C)c3cc(NC(=O)c4ccc5c(c4)OCO5)ccc3n2)CC1,/,.,/,.,/
CCOc1ccccc1C(=O)NC(C)c1ccc2c(c1)OCO2 (stereo not drawn),.,.,24,.,.
COc1ccc(-c2noc(-c3ccccc3C(=O)Nc3cccnc3)n2)cc1,.,.,.,.,.
COc1cccc(NC(=O)c2nnn(CCc3ccccc3)c2N)c1,.,.,32,.,.
COc1ccc(CN2C(=O)/C(=C/c3ccncc3)SC2=S)cc1,/,2.5,/,2.0,/
O=C(CNC(=O)c1ccco1)OCC(=O)c1ccc2c(c1)CCCC2,/,.,/,/,/
Cc1cc(C)c2c(n1)nn1c(N3CCN(c4ccccc4C)CC3)cc(C)nc21,.,/,37,/,.
